{"data": "Assay results collected from several papers", "note": "Protocols differ between the studies behind these lines."}
{"Compound": "NCC(=O)Nc1ccc(-n2nc(C(F)(F)F)cc2-c2ccc3c(ccc4ccccc43)c2)cc1", "test system": "mouse, plasma", "conditions": "oral, 80 mg/kg", "measurement": "half-life", "result": "22 h"}
{"Compound": "O=C(OC(C(F)(F)F)C(F)(F)F)N1CCN(Cc2ccc(C(F)(F)F)cc2N2CCCC2)CC1", "test": "HPLC", "measurement": "chromatographic logP", "result": 7.4}
{"Compound": "CN[C@H](CC(C)C)C(=O)N[C@H]1C(=O)N[C@@H](CC(N)=O)C(=O)N[C@H]2C(=O)NC3C(=O)N[C@H](C(=O)N[C@H](C(=O)NCCC[N+](C)(C)C)c4cc(O)cc(O)c4-c4cc3ccc4O)[C@H](O)c3ccc(c(Cl)c3)Oc3cc2cc(c3OC2OC(CO)C(O)[C@H](O)[C@@H]2O[C@H]2CC(C)(NCc3ccc(-c4ccc(Cl)cc4)cc3)[C@H](O)[C@H](C)O2)Oc2ccc(cc2Cl)[C@H]1O (some centres unmarked)", "test system": "mouse, plasma", "conditions": "intravenous, 50 mg/kg", "measurement": "half-life", "result": "6.2 h"}
{"Compound": "C[C@]12CC[C@H](n3ccnc3)CC1=CC[C@@H]1[C@@H]2CC[C@]2(C)C(n3cnc4ccccc43)=CC[C@@H]12.Cl", "test system": "male CD-1 mouse, plasma", "conditions": "intravenous, 1 mg/kg", "measurement": "half-life", "result": "17.1 h"}
{"Compound": "CC[C@H]1CN2CC[C@H]1C[C@H]2[C@H](O)c1ccnc2ccc(OC)cc12", "test system": "water", "measurement": "logP", "result": 3.07}
{"Compound": "C[C@]12CC[C@H](O)CC1=CC[C@@H]1[C@@H]2CC[C@]2(C)C(n3cnc4ccccc43)=CC[C@@H]12.Cl", "test system": "mouse, plasma", "conditions": "oral, 10 mg/kg", "measurement": "half-life", "result": "5.16 h"}
{"Compound": "N=c1c2c(-c3ccccc3)c(-c3ccccc3)n(Cc3ccccc3)c2ncn1[C@H]1CC[C@H](O)CC1", "test": "metabolic stability", "test system": "monkey, hepatocytes", "conditions": "1 µM, 4 h", "measurement": "compound remaining", "result": "119%"}
{"Compound": "C[C@H]1COCCN1c1nc(NCc2cccnc2C(F)(F)F)c2cccnc2n1", "test": "metabolic stability", "test system": "dog, hepatocytes", "measurement": "hepatocyte CLint", "result": "10 µL/min/10⁶ cells"}
{"Compound": "O=C(NCCCCCn1ccc2ccc(F)cc21)Oc1cccnc1", "test": "HPLC", "measurement": "chromatographic logP", "result": 2.6}
{"Compound": "N[C@@H](Cc1ccccc1)C(=O)N1C/C(=C\\c2ccc(Cl)c(Cl)c2)C(=O)/C(=C/c2ccc(Cl)c(Cl)c2)C1", "test system": "mouse, plasma", "conditions": "oral, 20 mg/kg", "measurement": "half-life", "result": "2.6 h"}
{"Compound": "Cc1cc(C)nc(Nc2ncc(C(=O)NCCc3c(C)[nH]c4ccccc34)cn2)c1", "test": "metabolic stability", "test system": "cynomolgus monkey, hepatocytes", "conditions": "1 µM", "measurement": "half-life", "result": "0.267 h"}
{"Compound": "O=C(O)c1cccc(OC(=O)N2CCC(CCn3ccc4ccc(F)cc43)CC2)c1", "test": "HPLC", "measurement": "chromatographic logP", "result": 3.6}
{"Compound": "C=C[C@H]1CN2CC[C@H]1C[C@H]2[C@H](O)c1ccnc2ccccc12", "test system": "water", "measurement": "logP", "result": 2.68}
{"Compound": "O=C(NCCCCCn1ccc2ccc(F)cc21)Oc1ccc(C(=O)O)cc1", "test": "HPLC", "measurement": "chromatographic logP", "result": 2.8}
{"Compound": "CC(C)[C@H]1C(=O)N[C@@H](CCCN=C(N)N)C(=O)NCC(=O)N[C@@H](CC(=O)O)C(=O)N[C@H](Cc2ccccc2)C(=O)N1C", "measurement": "logP", "result": -2}
{"Compound": "Nc1nc(-c2ccccc2)nc2[nH]nc(Nc3ccc(C(F)(F)F)cc3)c12", "test system": "mouse, plasma", "conditions": "oral, 100 mg/kg, 30 min", "measurement": "concentration", "result": "418 ng/mL"}
{"Compound": "NC(=O)c1cccc(-c2cccc(OC(=O)NC3CCCCC3)c2)c1", "test": "HPLC", "measurement": "chromatographic logP", "result": 2}
